Data on 15 molecules can be found in ChEMBL document CHEMBL1926509, “Discovery of pyrazolo[1,5-a]pyridines as p110α-selective PI3 kinase inhibitors” (Bioorg Med Chem, 2012).

Each structure is given as a SMILES string.

Broadly, the IC50 is the midpoint of a concentration-inhibition curve.

Assay [1] in a line: Cytotoxicity against human NZOV9 cells expressing p110alpha Y1021C mutant assessed as inhibition of [3H]thymidine incorporation after 5 days. The assay is classed as functional, cell-based. The method, boiled down: (§1)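 Early-passage lab-derived lines in α-MEM with insulin, transferrin, selenite and 5% FBS. Seeded at 1000 cells/well; drug added in 10-fold steps up to 20 µM. Incubated five days under 5% O₂/5% CO₂/90% N₂, with ³H-thymidine (0.04 µCi/well) over the last 6 h. Duplicates per dose; least-squares exponential fit; IC50 is the concentration giving 50% less incorporation.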

In assay [2] the target is T1, Phosphatidylinositol 4,5-bisphosphate 3-kinase catalytic subunit delta isoform (Homo sapiens, UniProt O00329).
T1 sequence (O00329 whole entry): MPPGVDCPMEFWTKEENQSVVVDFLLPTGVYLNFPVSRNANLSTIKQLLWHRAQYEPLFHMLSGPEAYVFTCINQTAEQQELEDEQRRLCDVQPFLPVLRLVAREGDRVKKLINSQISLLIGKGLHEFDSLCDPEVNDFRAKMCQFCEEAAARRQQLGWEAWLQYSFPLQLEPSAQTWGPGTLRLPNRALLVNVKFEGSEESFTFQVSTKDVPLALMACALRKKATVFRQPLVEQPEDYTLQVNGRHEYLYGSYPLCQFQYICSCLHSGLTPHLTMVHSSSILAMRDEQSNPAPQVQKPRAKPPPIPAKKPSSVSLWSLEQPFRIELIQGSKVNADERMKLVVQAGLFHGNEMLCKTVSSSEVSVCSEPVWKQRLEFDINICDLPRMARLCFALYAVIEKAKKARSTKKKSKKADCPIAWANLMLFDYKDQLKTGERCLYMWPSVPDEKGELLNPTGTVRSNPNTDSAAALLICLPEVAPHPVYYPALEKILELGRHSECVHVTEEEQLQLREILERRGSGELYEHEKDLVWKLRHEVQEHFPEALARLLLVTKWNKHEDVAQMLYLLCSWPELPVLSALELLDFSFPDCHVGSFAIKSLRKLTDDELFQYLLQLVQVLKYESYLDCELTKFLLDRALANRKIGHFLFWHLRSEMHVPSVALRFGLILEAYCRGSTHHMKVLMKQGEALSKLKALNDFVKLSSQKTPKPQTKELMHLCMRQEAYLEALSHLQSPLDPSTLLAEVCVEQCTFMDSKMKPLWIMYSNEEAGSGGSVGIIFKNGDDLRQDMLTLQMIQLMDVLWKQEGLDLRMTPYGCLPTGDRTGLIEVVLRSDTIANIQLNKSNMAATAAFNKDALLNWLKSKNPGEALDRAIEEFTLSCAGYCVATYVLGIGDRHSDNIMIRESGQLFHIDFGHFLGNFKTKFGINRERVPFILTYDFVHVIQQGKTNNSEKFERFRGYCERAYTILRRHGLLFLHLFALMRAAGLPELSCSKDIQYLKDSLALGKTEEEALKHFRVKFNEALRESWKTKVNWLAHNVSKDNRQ
As to the kind of experiment: Inhibition of recombinant PI3K p110delta using L-alpha-phosphatidylinositol as substrate and [gamma33P]ATP after 60 mins by thin layer chromatographic technique. The method, boiled down: (§2)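 In-house recombinant class Ia PI3K isoform (0.1 µg) with L-α-phosphatidylinositol substrate in lipid kinase buffer (Tris–HCl pH 7.4, NaCl, EDTA), 1% DMSO final. Started with ATP mix (5 mM MgCl₂, 100 µM ATP plus [γ-³³P]ATP), 1 h at room temperature, stopped with 1 M HCl. Lipids extracted in two steps, separated by TLC, read by phosphorimager. Nine inhibitor concentrations; IC50 averaged over two experiments.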

Assay [3] in a line: Cytotoxicity against human NZB5 cells expressing wild type p110alpha assessed as inhibition of [3H]thymidine incorporation after 5 days. The assay is classed as functional, cell-based. Put shortly:
as §1
(Dividing cells build labelled thymidine or BrdU into new DNA.)

Assay [4] addresses Phosphatidylinositol 4,5-bisphosphate 3-kinase catalytic subunit alpha isoform (Homo sapiens, UniProt P42336). As to the kind of experiment: Inhibition of recombinant PI3K p110alpha using L-alpha-phosphatidylinositol as substrate and [gamma33P]ATP after 60 mins by thin layer chromatographic technique. Put shortly:
as §2

Assay [5] deals with Phosphatidylinositol 4,5-bisphosphate 3-kinase catalytic subunit beta isoform (Homo sapiens, UniProt P42338). Kind of assay: Inhibition of recombinant PI3K p110beta using L-alpha-phosphatidylinositol as substrate and [gamma33P]ATP after 60 mins by thin layer chromatographic technique. The method, boiled down: as §2
Chain of Phosphatidylinositol 4,5-bisphosphate 3-kinase catalytic subunit beta isoform (P42338 whole entry, canonical isoform): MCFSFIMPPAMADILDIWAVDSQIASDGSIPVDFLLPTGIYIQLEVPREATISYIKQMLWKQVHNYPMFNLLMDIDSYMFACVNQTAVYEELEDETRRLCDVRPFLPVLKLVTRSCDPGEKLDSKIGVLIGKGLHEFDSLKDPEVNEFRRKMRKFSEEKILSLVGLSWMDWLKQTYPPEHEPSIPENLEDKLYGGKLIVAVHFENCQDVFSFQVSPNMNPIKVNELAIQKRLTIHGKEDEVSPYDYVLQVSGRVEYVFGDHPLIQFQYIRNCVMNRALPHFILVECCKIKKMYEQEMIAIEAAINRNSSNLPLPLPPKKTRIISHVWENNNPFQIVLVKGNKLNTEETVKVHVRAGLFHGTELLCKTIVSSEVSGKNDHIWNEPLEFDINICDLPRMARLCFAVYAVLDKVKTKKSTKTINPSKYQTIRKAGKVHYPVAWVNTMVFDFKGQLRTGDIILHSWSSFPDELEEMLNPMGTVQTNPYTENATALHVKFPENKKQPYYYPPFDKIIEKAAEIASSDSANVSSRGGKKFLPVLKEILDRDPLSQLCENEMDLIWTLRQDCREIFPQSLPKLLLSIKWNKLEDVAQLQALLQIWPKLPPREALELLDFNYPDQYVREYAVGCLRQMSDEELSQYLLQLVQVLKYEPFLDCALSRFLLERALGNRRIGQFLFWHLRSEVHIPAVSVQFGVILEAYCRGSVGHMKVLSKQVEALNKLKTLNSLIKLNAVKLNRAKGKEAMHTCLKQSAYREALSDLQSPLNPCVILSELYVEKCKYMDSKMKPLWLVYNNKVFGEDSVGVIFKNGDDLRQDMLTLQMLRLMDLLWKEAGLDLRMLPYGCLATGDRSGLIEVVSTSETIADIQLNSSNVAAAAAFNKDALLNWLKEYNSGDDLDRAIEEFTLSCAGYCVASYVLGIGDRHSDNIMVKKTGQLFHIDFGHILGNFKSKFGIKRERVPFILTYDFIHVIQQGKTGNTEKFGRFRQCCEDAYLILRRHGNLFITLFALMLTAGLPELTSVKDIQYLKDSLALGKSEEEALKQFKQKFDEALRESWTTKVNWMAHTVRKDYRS

Chain of Phosphatidylinositol 4,5-bisphosphate 3-kinase catalytic subunit alpha isoform (P42336 whole entry, canonical isoform): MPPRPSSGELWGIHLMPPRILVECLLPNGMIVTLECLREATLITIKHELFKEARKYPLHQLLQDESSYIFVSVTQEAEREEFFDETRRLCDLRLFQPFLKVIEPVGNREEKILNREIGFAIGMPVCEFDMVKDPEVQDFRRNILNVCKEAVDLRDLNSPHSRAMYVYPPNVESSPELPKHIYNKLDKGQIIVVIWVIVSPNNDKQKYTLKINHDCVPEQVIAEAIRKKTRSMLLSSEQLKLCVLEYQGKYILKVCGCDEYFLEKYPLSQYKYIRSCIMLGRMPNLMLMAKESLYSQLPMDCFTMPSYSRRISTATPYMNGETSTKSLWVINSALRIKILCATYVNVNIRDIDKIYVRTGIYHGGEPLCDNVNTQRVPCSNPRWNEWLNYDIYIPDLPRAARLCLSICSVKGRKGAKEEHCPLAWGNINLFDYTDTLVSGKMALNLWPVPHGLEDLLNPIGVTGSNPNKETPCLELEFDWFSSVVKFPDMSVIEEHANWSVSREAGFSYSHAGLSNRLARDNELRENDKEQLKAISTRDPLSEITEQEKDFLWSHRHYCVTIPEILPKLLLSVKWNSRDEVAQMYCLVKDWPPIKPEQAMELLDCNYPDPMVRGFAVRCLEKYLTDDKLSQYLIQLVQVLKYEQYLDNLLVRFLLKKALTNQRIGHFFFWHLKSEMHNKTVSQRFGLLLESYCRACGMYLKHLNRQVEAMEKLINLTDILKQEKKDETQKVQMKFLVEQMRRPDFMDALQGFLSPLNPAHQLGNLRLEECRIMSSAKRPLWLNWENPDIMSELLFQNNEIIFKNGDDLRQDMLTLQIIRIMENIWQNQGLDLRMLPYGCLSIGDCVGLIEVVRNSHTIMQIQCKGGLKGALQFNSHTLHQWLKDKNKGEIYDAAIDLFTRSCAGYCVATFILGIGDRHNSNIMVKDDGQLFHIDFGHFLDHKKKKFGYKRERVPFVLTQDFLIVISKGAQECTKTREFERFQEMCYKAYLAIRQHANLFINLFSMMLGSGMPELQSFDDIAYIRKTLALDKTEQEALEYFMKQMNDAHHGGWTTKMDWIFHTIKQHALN

Consider `Cc1ccn2ncc(/C=N/N(C)S(=O)(=O)c3cc([N+](=O)[O-])ccc3C)c2c1`, for which the IC50 in assay [1] is 70 nM; in assay [2], 700 nM; in assay [3], 50 nM; in assay [4] it was 110 nM; in assay [5] it was above 1000 nM.
On to `C/C(=N\N(C)S(=O)(=O)c1cc([N+](=O)[O-])ccc1C)c1cnn2ccc(C#N)cc12`, for which the half-maximal inhibitory concentration (IC50) in assay [1] was 7500 nM; in assay [2] it was 510 nM; in assay [3] it was 4400 nM; in assay [4], 80 nM; in assay [5] it was 600 nM.
On to `Cc1ccc([N+](=O)[O-])cc1S(=O)(=O)N(C)/N=C/c1cnn2ccc(C(=O)N(C)C)cc12`, for which the half-maximal inhibitory concentration (IC50) in assay [1] is 10000 nM; in assay [2], above 1000 nM; in assay [3], 10000 nM; in assay [4] it was above 1000 nM; in assay [5], above 1000 nM.
`Cc1ccc([N+](=O)[O-])cc1S(=O)(=O)N(C)/N=C/c1cnn2cc(F)c(C#N)cc12`: the IC50 in assay [2] is 2500 nM; in assay [4], 45 nM; in assay [5], 1800 nM.
`CCC/C(=N\NS(=O)(=O)c1cc([N+](=O)[O-])ccc1C)c1cnn2ccc(C#N)cc12`: the IC50 is 640 nM in assay [1]; 310 nM in assay [2]; 370 nM in assay [3]; 39 nM in assay [4]; above 1000 nM in assay [5].
For `Cc1ccc([N+](=O)[O-])cc1S(=O)(=O)N(C)/N=C/c1cnn2cccc(C)c12` the same measures were above 20000 nM, above 1000 nM, 18000 nM, above 1000 nM and above 1000 nM.
For `Cc1ccc([N+](=O)[O-])cc1S(=O)(=O)N(C)/N=C/c1cnn2ccc(-c3ccccc3)cc12` the same measures were 10000 nM, above 1000 nM, 10000 nM, above 1000 nM and above 1000 nM.
As for `Cc1ccc([N+](=O)[O-])cc1S(=O)(=O)N(C)/N=C/c1cnn2ccc(O)cc12`, the IC50 was above 20000 nM in assay [1]; above 1000 nM in assay [2]; above 20000 nM in assay [3]; 340 nM in assay [4]; above 1000 nM in assay [5].
As to `Cc1ccc([N+](=O)[O-])cc1S(=O)(=O)N(C)/N=C/c1cnn2ccc(I)cc12`, the IC50 in assay [1] worked out at 50 nM; in assay [2] it was 170 nM; in assay [3], 40 nM; in assay [4], 16 nM; in assay [5], 370 nM.
For `Cc1ccc([N+](=O)[O-])cc1S(=O)(=O)N/N=C/c1cnn2ccc(C#N)cc12`, the IC50 in assay [1] worked out at 4900 nM; in assay [2], 580 nM; in assay [3], 2600 nM; in assay [4], 13 nM; in assay [5], 620 nM.
For `C/C(=N\NS(=O)(=O)c1cc([N+](=O)[O-])ccc1C)c1cnn2ccc(Br)cc12` the same measures were 350 nM, 220 nM, 420 nM, 30 nM and 480 nM.
For `C/C(=N\N(C)S(=O)(=O)c1cc([N+](=O)[O-])ccc1C)c1cnn2ccc(Br)cc12` the same measures were above 20000 nM, above 1000 nM, above 20000 nM, 1200 nM and above 1000 nM.
In the case of `CC(=O)Oc1ccn2ncc(/C=N/N(C)S(=O)(=O)c3cc([N+](=O)[O-])ccc3C)c2c1`, the IC50 in assay [1] is 8900 nM; in assay [2], above 1000 nM; in assay [3], 8200 nM; in assay [4] it was 910 nM; in assay [5], above 1000 nM.
`Cc1ccc([N+](=O)[O-])cc1S(=O)(=O)N(C)/N=C/c1cnn2c(C)cccc12`: the IC50 in assay [1] is 1200 nM; in assay [2], above 1000 nM; in assay [3], 6000 nM; in assay [4], 1600 nM; in assay [5], above 1000 nM.
Take `Cc1ccc([N+](=O)[O-])cc1S(=O)(=O)N(C)/N=C/c1cnn2ccc(Cl)cc12`: the IC50 in assay [1] was found to be 550 nM; in assay [2], 90 nM; in assay [4], 2.9 nM; in assay [5], 390 nM.
